# Test results taken from ChEMBL document CHEMBL1127554, “Design, synthesis, and study of 9-substituted ellipticine and 2-methylellipticinium analogues as potential CNS-selective antitumor agents” (1994).
# How the values were obtained:
# Tumor Cell line [1] = assay: LC50 was measured In vitro as the ratio of the mean activity for all non-CNS tumor cell lines over the mean activity of the CNS tumor subpanel (eight cell lines); format: functional, Homo sapiens
# Summary of the method: (§1)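 Same PG dose-response panel. LC50 (μM) is averaged separately over the non-CNS lines (ca. 40-50 lines) and the CNS subpanel (eight lines). The ratio is the non-CNS mean divided by the CNS mean.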
# Tumor Cell line [2] = assay: GI50 was measured In vitro as the ratio of the mean activity for all non-CNS tumor cell lines over the mean activity of the CNS tumor subpanel (eight cell lines); format: functional, Homo sapiens
# Summary of the method: (§2)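 Ratio of the mean activity (μM) over all non-CNS tumour cell lines (ca. 40-50 lines) to the mean activity (μM) of the CNS subpanel (eight lines). Activity was taken from PG vs log concentration curves: GI50 at PG +50%, TGI at PG 0%.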
# Tumor Cell line [3] = assay: LC50 was given In vitro as -50% percent growth (PG), measured as concentration of compound required to inhibit disease oriented human tumor cell line panels; Value ranges from 4.68-100; format: functional; settings: read-out: LC50 (the source's name)
# Summary of the method: (§3)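 Human tumor cell line panel tested in vitro. Percent growth (PG) plotted against log drug concentration to give dose-response curves. LC50 is the concentration where PG equals -50%; GI50 and TGI are taken at +50% and 0%. Values are means across the full panel, with values beyond the tested limits (> or <) included in the mean.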
# Tumor Cell line [4] = assay: TGI was measured In vitro as the ratio of the mean activity for all non-CNS tumor cell lines over the mean activity of the CNS tumor subpanel (eight cell lines); format: functional, Homo sapiens; summary of the method: as §2
# Tumor Cell line [5] = assay: LC50 was given In vitro as -50% percent growth (PG), measured as concentration of compound required to inhibit disease oriented human tumor cell line panels; Value ranges from 67.61->100; format: functional; settings: read-out: LC50 (the source's name); summary of the method: as §3
# Tumor Cell line [6] = assay: GI50 was given In vitro as +50% percent growth (PG), measured as concentration of compound required to inhibit disease oriented human tumor cell line panels; Value ranges from 0.23-29.5; format: functional
# Summary of the method: (§4)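 Human tumour cell line panel; percent growth plotted against log drug concentration to give dose-response curves. GI50 is the concentration giving PG +50%, and TGI the concentration giving PG 0%. Values are mean inhibitory concentrations over the entire panel. PG values at either limit (> or <) are included in the mean.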
# Tumor Cell line [7] = assay: TGI was given In vitro as 0% percent growth (PG), measured as concentration of compound required to inhibit disease oriented human tumor cell line panels; Value ranges from 0.65->100; format: functional
# Tumor Cell line [8] = assay: LC50 was given In vitro as -50% percent growth (PG), measured as concentration of compound required to inhibit disease oriented human tumor cell line panels; Value ranges from 5.6->100; format: functional; settings: read-out: LC50 (the source's name)
# Tumor Cell line [9] = assay: GI50 was given In vitro as +50% percent growth (PG), measured as concentration of compound required to inhibit disease oriented human tumor cell line panels; Value ranges from 0.19->100; format: functional
# Tumor Cell line [10] = assay: GI50 was given In vitro as +50% percent growth (PG), measured as concentration of compound required to inhibit disease oriented human tumor cell line panels; Value ranges from 0.02->100; format: functional; summary of the method: as §4
# Tumor Cell line [11] = assay: LC50 was given In vitro as -50% percent growth (PG), measured as concentration of compound required to inhibit disease oriented human tumor cell line panels; Value ranges from 1.20->100; format: functional; settings: read-out: LC50 (the source's name)
# Tumor Cell line [12] = assay: TGI was given In vitro as 0% percent growth (PG), measured as concentration of compound required to inhibit disease oriented human tumor cell line panels; Value ranges from 0.30->100; format: functional
# [13] = TGI was measured in vitro as the ratio of the mean activity for all non-CNS tumor cell lines over the mean activity of the CNS tumor subpanel (eight cell lines); format: functional; summary of the method: as §2
# Tumor Cell line [14] = assay: GI50 was given in vitro as +50% percent growth (PG), measured as concentration of compound required to inhibit disease oriented human tumor cell line panels; Value ranges from 1.58-11.22; format: functional; summary of the method: as §4
# [15] = GI50 was measured in vitro as the ratio of the mean activity for all non-CNS tumor cell lines over the mean activity of the CNS tumor subpanel (eight cell lines); format: functional; summary of the method: as §2
# Tumor Cell line [16] = assay: TGI was given in vitro as 0% percent growth (PG), measured as concentration of compound required to inhibit disease oriented human tumor cell line panels; Value ranges from 2.95-54.95; format: functional; summary of the method: as §4
# [17] = LC50 was measured in vitro as the ratio of the mean activity for all non-CNS tumor cell lines over the mean activity of the CNS tumor subpanel (eight cell lines); format: functional; summary of the method: as §1
# Tumor Cell line [18] = assay: LC50 was given in vitro as -50% percent growth (PG), measured as concentration of compound required to inhibit disease oriented human tumor cell line panels; Value ranges from 5.50->100; format: functional; settings: read-out: LC50 (the source's name); summary of the method: as §3
# Tumor Cell line [19] = assay: TGI was given In vitro as 0% percent growth (PG), measured as concentration of compound required to inhibit disease oriented human tumor cell line panels; Value ranges from 3.24-37.15; format: functional; summary of the method: as §4
# Tumor Cell line [20] = assay: LC50 was given In vitro as -50% percent growth (PG), measured as concentration of compound required to inhibit disease oriented human tumor cell line panels; Value ranges from 8.13->76; format: functional; settings: read-out: LC50 (the source's name); summary of the method: as §3
# Tumor Cell line [21] = assay: GI50 was given In vitro as +50% percent growth (PG), measured as concentration of compound required to inhibit disease oriented human tumor cell line panels; Value ranges from 1.38-15.14; format: functional; summary of the method: as §4
# Tumor Cell line [22] = assay: GI50 was given In vitro as +50% percent growth (PG), measured as concentration of compound required to inhibit disease oriented human tumor cell line panels; Value ranges from 0.62-2.95; format: functional; summary of the method: as §4
# Tumor Cell line [23] = assay: LC50 was given In vitro as -50% percent growth (PG), measured as concentration of compound required to inhibit disease oriented human tumor cell line panels; Value ranges from 12.30->100; format: functional; settings: read-out: LC50 (the source's name); summary of the method: as §3
# Tumor Cell line [24] = assay: GI50 was given In vitro as +50% percent growth (PG), measured as concentration of compound required to inhibit disease oriented human tumor cell line panels; Value ranges from 0.22-52.48; format: functional; summary of the method: as §4
# Tumor Cell line [25] = assay: LC50 was given In vitro as -50% percent growth (PG), measured as concentration of compound required to inhibit disease oriented human tumor cell line panels; format: functional; settings: read-out: LC50 (the source's name); summary of the method: as §3
# Tumor Cell line [26] = assay: LC50 was given In vitro as -50% percent growth (PG), measured as concentration of compound required to inhibit disease oriented human tumor cell line panels; Value ranges from 22.91->55; format: functional; settings: read-out: LC50 (the source's name); summary of the method: as §3
# Tumor Cell line [27] = assay: GI50 was given In vitro as +50% percent growth (PG), measured as concentration of compound required to inhibit disease oriented human tumor cell line panels; Value ranges from 0.51-12.88; format: functional; summary of the method: as §4
smiles,measurement,setting,value
CCOc1ccc2[nH]c3c(C)c4ccncc4c(C)c3c2c1,LC50 ratio,Tumor Cell line [1],1.7
same,GI50 ratio,Tumor Cell line [2],0.89
same,CC50,Tumor Cell line [3],> 8.32 µM
same,TGI ratio,Tumor Cell line [4],1.32
CC(=O)[O-].Cc1c2cc[n+](C)cc2c(C)c2c1[nH]c1ccc(Oc3ccccc3)cc12,GI50 ratio,Tumor Cell line [2],3.48
same,CC50,Tumor Cell line [5],> 97.7 µM
same,GI50,Tumor Cell line [6],1.82 µM
same,TGI ratio,Tumor Cell line [4],3.06
CC(=O)[O-].CCOc1ccc2[nH]c3c(C)c4cc[n+](C)cc4c(C)c3c2c1,GI50 ratio,Tumor Cell line [2],5.92
same,TGI,Tumor Cell line [7],> 19.5 µM
same,CC50,Tumor Cell line [8],> 74.1 µM
same,GI50,Tumor Cell line [9],> 2.34 µM
same,TGI ratio,Tumor Cell line [4],7.08
CC(=O)[O-].COc1ccc2[nH]c3c(C)c4cc[n+](C)cc4c(C)c3c2c1,GI50 ratio,Tumor Cell line [2],16.7
same,GI50,Tumor Cell line [10],> 1.86 µM
same,CC50,Tumor Cell line [11],> 49 µM
same,TGI ratio,Tumor Cell line [4],33.9
same,TGI,Tumor Cell line [12],> 14.8 µM
Cc1c2ccncc2c(C)c2c1[nH]c1ccc(OC(C)(C)C)cc12,TGI ratio,[13],1.17
same,GI50,Tumor Cell line [14],2.57 µM
same,GI50 ratio,[15],1.1
same,TGI,Tumor Cell line [16],7.24 µM
same,LC50 ratio,[17],0.98 µM
same,CC50,Tumor Cell line [18],> 32.4 µM
Cc1c2ccncc2c(C)c2c1[nH]c1ccc(O)c(OCC(F)(F)F)c12,TGI,Tumor Cell line [19],15.8 µM
same,CC50,Tumor Cell line [20],> 42.7 µM
same,GI50 ratio,Tumor Cell line [2],1.07
same,GI50,Tumor Cell line [21],5.89 µM
same,TGI ratio,Tumor Cell line [4],0.98
Cc1c2cc[n+](C)cc2c(C)c2c1[nH]c1ccc(OCC(F)(F)F)cc12.[I-],GI50,Tumor Cell line [22],1.58 µM
same,GI50 ratio,Tumor Cell line [2],6.26
same,CC50,Tumor Cell line [23],> 79.4 µM
same,TGI ratio,Tumor Cell line [4],9.11
CC(=O)[O-].Cc1c2cc[n+](C)cc2c(C)c2c1[nH]c1ccc(OCC(F)(F)F)cc12,GI50 ratio,Tumor Cell line [2],12.9
same,GI50,Tumor Cell line [24],3.47 µM
same,CC50,Tumor Cell line [25],> 100 µM
same,TGI ratio,Tumor Cell line [4],13.7
Cc1c2cc[n+](C)cc2c(C)c2c1[nH]c1ccc(O)c(OCC(F)(F)F)c12.[I-],LC50 ratio,Tumor Cell line [1],1.35
same,GI50 ratio,Tumor Cell line [2],5.65
same,CC50,Tumor Cell line [26],> 50.1 µM
same,GI50,Tumor Cell line [27],2.24 µM
same,TGI ratio,Tumor Cell line [4],3.89
